The target of series [1] is Genome polyprotein (dengue virus type 2) (UniProt P29990). The series is described as follows: Inhibition of DENV NS2B-NS3 protease assessed as fluorescence emission using benzoyl-Nle-Lys-Arg-Arg-AMC as substrate at 150 nM preincubated with enzyme for 60 min followed by substrate addition and measured for 15 min by fluorimetric assay. In a few lines: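 The substrate is cleaved to release fluorescent AMC, and fluorescence intensity is the read-out. Percent inhibition is taken from triplicate measurements at 150 nM compound.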

The target is the same in series [2]. The series is described as follows: Inhibition of DENV NS2B-NS3 protease assessed as fluorescence emission using benzoyl-Nle-Lys-Arg-Arg-AMC as substrate at 1.4 to 16.7 uM by fluorimetric assay. The note with it: dose 1.4-16.7 µM, time min <=60, TDE = time-dependent effect.
Series [3] has the same target. The series is described as follows: Inhibition of DENV NS2B-NS3 protease assessed as ratio of Kinact/Ki using benzoyl-Nle-Lys-Arg-Arg-AMC as substrate incubated for 60 min by measuring fluorescence intensity. In a few lines: (§1)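 Time-dependent inactivation of DENV NS2B-NS3 protease was followed by fluorescence from cleavage of benzoyl-Nle-Lys-Arg-Arg-AMC at several inhibitor concentrations. kobs values were obtained at each concentration and plotted against inhibitor concentration to derive kinact, Ki and the second-order rate constant kinact/Ki.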

Series [4] addresses T1, Genome polyprotein (dengue virus type 2, UniProt P29990). The series is described as follows: Inhibition of DENV2 NS2B-NS3 protease expressed in Escherichia coli assessed as fluorescence emission using Bz-nKRR-AMC as substrate by microplate reader assay. The procedure, abridged: (§2)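 Fluorometric protease assay reading the fluorescence of product released from benzoyl-Nle-Lys-Arg-Arg-AMC cleavage, with aprotinin as a positive control. Percent inhibition was taken from triplicate measurements at 150 nM inhibitor. IC50 values were determined by a similar method for selected compounds.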

Series [5] addresses T1, Genome polyprotein. The series is described as follows: Binding affinity to DENV NS2B-NS3 protease assessed as inhibition constant using benzoyl-Nle-Lys-Arg-Arg-AMC as substrate incubated for 60 min by measuring fluorescence intensity. In a few lines:
as §1

Series [6] deals with Genome polyprotein (dengue virus type 2) (UniProt P29990). The series is described as follows: Inhibition of DENV NS2B-NS3 protease assessed as inactivation constant using benzoyl-Nle-Lys-Arg-Arg-AMC as substrate incubated for 60 min by measuring fluorescence intensity. In a few lines: as §1
Series [7] deals with T1, Genome polyprotein. The series is described as follows: Inhibition of DENV NS2B-NS3 protease assessed as fluorescence emission using benzoyl-Nle-Lys-Arg-Arg-AMC as substrate preincubated with enzyme for 60 min followed by substrate addition and measured for 15 min by fluorimetric assay. The procedure, abridged:
as §2

The test system of series [8] is BHK-21. The series is described as follows: Cytoprotective activity against DENV infected hamster BHK-21 cells assessed as cell survival rate at 5 uM incubated for 5 days measured by CCK-8 assay. The series is classed as functional, cell-based. The note with it: Mesocricetus auratus, time 5.0 day. In a few lines:
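BHK-21 cells are infected with DENV and treated with compound at 5 μM. Cell viability is read by CCK-8. Survival rate is compared against the virus-infection control.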
(In general: Tetrazolium dyes change colour on reduction, which living cells bring about.)

Series [9] relates to BHK-21. The series is described as follows: Cytotoxicity against DENV infected hamster BHK-21 cells assessed as cell survival rate at 5 uM incubated for 5 days measured by CCK-8 assay. The series is classed as toxicity, cell-based, Mesocricetus auratus. The settings on record: bhk-21, 120 h, time 5 day.

Calls of active or inactive are those of the source. No cut-off for these calls is given here.

Consider `CCOc1ccc(S(=O)(=O)n2nc(OC(=O)c3ccc(OC)cc3)cc2N)cc1`, for which, in series [1], the inhibition was 43.6%. The same measure, in the same setting: next, `Nc1cc(OC(=O)c2ccc([N+](=O)[O-])cc2)nn1S(=O)(=O)c1ccc(Cl)cc1`: 13.2%; `Nc1cc(OC(=O)c2ccc([N+](=O)[O-])cc2)nn1S(=O)(=O)c1ccc(C(F)(F)F)cc1`: 22%.

`COc1ccc(S(=O)(=O)n2nc(OC(=O)c3ccc(-c4ccccc4)cc3)cc2N)cc1`: the inhibition result is “Tde” in series [2] and 59.7% in series [1]. Besides, the Ratio in [3] was 156. The half-maximal inhibitory concentration (IC50) at Genome polyprotein [4] and on Genome polyprotein [7] was 500 nM throughout. Also, the inhibitory constant (Ki) at Genome polyprotein [5] is 7250 nM. For the same molecule, the Kinact in series [6] was 1.13 10^-3/s. Take `CCOc1ccc(S(=O)(=O)n2nc(OC(=O)c3ccc([N+](=O)[O-])cc3)cc2N)cc1`: the inhibition in series [1] came out at 32.6%. With `Nc1cc(OC(=O)c2ccc(-c3ccccc3)cc2)nn1S(=O)(=O)c1ccc(Oc2ccccc2)cc1`, in [1], the inhibition was 95%. Consider `CCOc1ccc(S(=O)(=O)n2nc(OC(=O)c3ccc(-c4ccccc4)cc3)cc2N)cc1`, for which the inhibition result was “Tde” in series [2] and 100% in [1]. Further, the Ratio in [3] amounted to 1580. For the same molecule, the result in the series on BHK-21 [8] was Active. In the series with BHK-21 [9], the Activity result is recorded as “Non-Toxic”. For the same molecule, the Ki on Genome polyprotein [5] was found to be 665 nM. The Kinact in series [6] is 1.05 10^-3/s. In addition, the concentration for half-maximal inhibition (IC50) at Genome polyprotein [7] turned out to be 6 nM.

As for `Cc1ccc(C(=O)Oc2cc(N)n(S(=O)(=O)c3ccc(C(F)(F)F)cc3)n2)cc1`, in series [1], the inhibition was 19.3%. On the same count and under the same terms, next, `COc1ccc(C(=O)Oc2cc(N)n(S(=O)(=O)c3ccc(Oc4ccccc4)cc3)n2)cc1`: 76.7%; `CC(C)(C)c1ccc(S(=O)(=O)n2nc(OC(=O)c3ccc(N)cc3)cc2N)cc1`: 88.1%. On the same count and under the same terms, the value for `Nc1ccc(C(=O)Oc2cc(N)n(S(=O)(=O)c3ccc(F)cc3)n2)cc1` was 87.8%; that for `CC(C)(C)c1ccc(S(=O)(=O)n2nc(OC(=O)c3ccc([N+](=O)[O-])cc3)cc2N)cc1` was 20.4%; that for `Nc1cc(OC(=O)c2ccc([N+](=O)[O-])cc2)nn1S(=O)(=O)c1ccccc1` was 27.3%. On the same count and under the same terms, the value for `CC(C)(C)c1ccc(S(=O)(=O)n2nc(OC(=O)c3ccc(-c4ccccc4)cc3)cc2N)cc1` was 59.8%. Turning to `Nc1cc(OC(=O)c2ccc(-c3ccccc3)cc2)nn1S(=O)(=O)c1ccc(C(F)(F)F)cc1`, in [1], the inhibition was 41.2%.

Turning to `CCOc1ccc(S(=O)(=O)n2nc(OC(=O)c3ccc(N)cc3)cc2N)cc1`, in series [1], the inhibition is 71.9%. The same measure, in the same setting: the value for `CCOc1ccc(S(=O)(=O)n2nc(OC(=O)c3ccc(C)cc3)cc2N)cc1` was 42.1%. `Nc1ccc(C(=O)Oc2cc(N)n(S(=O)(=O)c3ccc(Oc4ccccc4)cc3)n2)cc1`: in series [1], the inhibition came to 100%. The 50% inhibitory concentration (IC50) on Genome polyprotein [7] came out at 9 nM. As to `COc1ccc(C(=O)Oc2cc(N)n(S(=O)(=O)c3ccc(C(F)(F)F)cc3)n2)cc1`, the inhibition in series [1] was determined as 16.1%. Same read-out and setting: next, `COc1ccc(S(=O)(=O)n2nc(OC(=O)c3ccc(N)cc3)cc2N)cc1`: 68.5%; `Nc1cc(OC(=O)c2ccc([N+](=O)[O-])cc2)nn1S(=O)(=O)c1ccc(Br)cc1`: 17.3%; `Nc1ccc(C(=O)Oc2cc(N)n(S(=O)(=O)c3ccc(C(F)(F)F)cc3)n2)cc1`: 52.6%. Regarding `Nc1cc(OC(=O)c2ccc([N+](=O)[O-])cc2)nn1S(=O)(=O)c1ccc(Oc2ccccc2)cc1`, the inhibition in series [1] is 64.3%. Still for that read-out and setting: the value for `Nc1ccc(C(=O)Oc2cc(N)n(S(=O)(=O)c3ccc(Cl)cc3)n2)cc1` was 85.6%; that for `Cc1ccc(C(=O)Oc2cc(N)n(S(=O)(=O)c3ccc(Oc4ccccc4)cc3)n2)cc1` was 81%. Consider `Nc1ccc(C(=O)Oc2cc(N)n(S(=O)(=O)c3ccc(Br)cc3)n2)cc1`, for which the inhibition in series [1] was found to be 100%. In addition, the 50% inhibitory concentration (IC50) at Genome polyprotein [7] was determined as 74 nM. As to `Nc1ccc(C(=O)Oc2cc(N)n(S(=O)(=O)c3ccccc3)n2)cc1`, the inhibition in series [1] stood at 76.4%. As for `Nc1cc(OC(=O)c2ccc(-c3ccccc3)cc2)nn1S(=O)(=O)c1ccccc1`, the inhibition in series [1] came to 100%. The concentration for half-maximal inhibition (IC50) on Genome polyprotein [7] is 12 nM.

As usually defined, the inhibition is the drop in the measured response relative to a control, in per cent. Broadly, the IC50 is the concentration at which inhibition is half-maximal. Usually Ki stands for the dissociation constant of the complex between target and ligand, obtained from inhibition or displacement.

Source of the values: ChEMBL document CHEMBL5038677, “Identification and In Silico Binding Study of a Highly Potent DENV NS2B-NS3 Covalent Inhibitor” (ACS Med Chem Lett, 2022).
